The species named for test [1] is Oryctolagus cuniculus. Put plainly: Percent inhibition of compound against U-44,069 (10e-7 M) induced contraction of rabbit aorta at 3*10e-8 M concentration. In kind it is functional. An outline of the steps: (§1)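 Rabbit aortic strips (2-3 mm × 3 cm) in Krebs-Henseleit, 37 °C, 95% O2/5% CO2, 2 g resting tension, isometric recording. Drugs (final 10⁻⁵ to 10⁻⁸ M, 0.01% DMSO) added 10 min before U-44069 (2-6 nM, about 50% of the 30 mM KCl contraction). Percent inhibition, or concentration reducing contraction by 50%; duplicate means.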

Test [2] is filed under the species Oryctolagus cuniculus. As to the kind of experiment: In vitro percent inhibition against U-44,069 (10e-7 M) induced contraction of rabbit aorta at 10e-5 M concentration. It counts as functional. An outline of the steps:
as §1

The species entered for test [3] is Oryctolagus cuniculus. Put plainly: In vitro concentration that reduced U-44069-induced contraction of the rabbit aorta by 50%. In kind it is functional. The method in brief:
as §1

Test [4] is filed under the species Oryctolagus cuniculus. As to the kind of experiment: In vitro percent inhibition against U-44,069 (10e-7 M) induced contraction of rabbit aorta at 10e-6 M concentration. In kind it is functional. The method in brief:
as §1

The species entered for test [5] is Oryctolagus cuniculus. Put plainly: In vitro percent inhibition against U-44,069 (10e-7 M) induced contraction of rabbit aorta at 10e-7 M concentration. In kind it is functional. An outline of the steps:
as §1

For test [6], the system named is Cavia porcellus. As to the kind of experiment: In vivo percentage of inhibition against LTD -induced bronchoconstriction in guinea pig at a concentration of 20 mg/kg after 1 hour of oral administration. It counts as functional. The method in brief:
(§2)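 Urethane-anesthetized (1.5 g/kg ip) guinea pigs given gallamine (1 mg/kg iv); bronchoconstriction measured by Konzett-Rössler overflow. Challenge was U-46619, LTD4 or PAF at 10 μg/kg iv, or IgG1-mediated in animals sensitized ip with egg albumin (1 mg/kg)/FCA and used 3 weeks later. Drug given orally in 5% gum arabic 1 h before challenge; n = 8. ID50 = dose giving 50% inhibition.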

Test [7] relates to Cavia porcellus. As to the kind of experiment: In vivo percentage of inhibition against LTD -induced bronchoconstriction in guinea pig at a concentration of 5 mg/kg after 1 hour of oral administration. It counts as functional. An outline of the steps: as §2
The test system of test [8] is Cavia porcellus. Put plainly: In vivo percentage of inhibition against U-46619 -induced bronchoconstriction in guinea pig at a concentration of 5 mg/kg after 1 hour of oral administration. In kind it is functional. An outline of the steps: as §2
In test [9] the test system is Cavia porcellus. As to the kind of experiment: In vivo percentage of inhibition against U-46619-induced bronchoconstriction in guinea pig at a concentration of 20 mg/kg when after 1 hour of oral administration. In kind it is functional. The method in brief:
as §2

For test [10], the species on record is Cavia porcellus. Put plainly: In vitro concentration that reduced U-44069-induced aggregation of guinea pig platelets by 50%. In kind it is functional. The method in brief:
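PRP from conscious male guinea pigs, blood taken by cardiac puncture into 3.15% citrate (1:9); platelets adjusted to 450 000/μL. PRP preincubated 2 min at 37 °C, then incubated 2 min with U-44069 at a concentration giving submaximal aggregation. IC50 = antagonist concentration reducing aggregation by 50%.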

The species named for test [11] is Oryctolagus cuniculus. Put plainly: In vitro concentration that reduced U-44069-induced contraction of the rabbit aorta. In kind it is functional. The note with it: read-out: pA2 (converted). An outline of the steps:
as §1

The species named for test [12] is Cavia porcellus. As to the kind of experiment: In vitro concentration that reduced U-46619-induced contraction of guinea pig lung. The note with it: read-out: pA2 (converted).

From ChEMBL document CHEMBL1124597, “Quinones. 4. Novel eicosanoid antagonists: synthesis and pharmacological evaluation” (J Med Chem, 1989) come the findings set out here.

pIC50: −log10 of the molar value.

As usually defined, the Inhibition is the drop in the measured response relative to a control, in per cent. High values mean a strong effect, low ones a weak effect. For orientation: pIC50 means the negative decadic logarithm of the IC50, by convention in mol/L. Low values mean a large IC50, high ones a small IC50. As usually defined, the inhibition in vivo is the share of the control response that was lost under treatment. Low values mean a response near the control, high ones a response far below the control.

As for `CC1=C(C)C(=O)C(C(CCCCCC(=O)O)c2ccc(F)cc2)=C(C)C1=O` (configuration not stated), the Inhibition in the test listed under Oryctolagus cuniculus [1] came to 20%; in the test filed under Oryctolagus cuniculus [2], 100%; in the test listed under Oryctolagus cuniculus [4], 100%; in the test filed under Oryctolagus cuniculus [5] it was 96%. Further, the pIC50 in the test filed under Oryctolagus cuniculus [3] is 7.32.
On to `CC1=C(C)C(=O)C([C@@H](CCCCCC(=O)O)c2ccccc2)=C(C)C1=O`, for which the figures for the inhibition in vivo at 20 mg/kg with Cavia porcellus [6] and in the test on Cavia porcellus [9] were 65% and 68%, respectively. Further, the inhibition in vivo at 5 mg/kg in the test with Cavia porcellus [7] is 27%; in the test with Cavia porcellus [8], 47%. The same compound gave a pIC50 in the test filed under Cavia porcellus [10] of 4.89. The Kb in the test filed under Oryctolagus cuniculus [11] was 229 nM; in the test filed under Cavia porcellus [12], 295 nM.
